Screening results deposited in PubChem BioAssay by several laboratories.
SUMO Mot1 rescue: yeast Mot1-301 growth rescue at high temperature, primary screen, SUMOylation pathway inhibitor project, S. cerevisiae, ATP luminescence, 38.5C; S. cerevisiae Mot1-301 growth rescue; percent above DMSO median, 100 means doubled; hit rate 1% among 320,000; growth rescue, % at 18.8 µM; AID 2716, 2010;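 active = every valid replicate shows activation above 250% relative to neutral control wells; inactive = the rest, any valid replicate at or below 250%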
APOBEC3A inh: APOBEC3A ssDNA deaminase inhibitors, primary screen, selectivity assay for APOBEC3G inhibitor project, biochemical, FAM/TAMRA oligo cleavage fluorescence. DNA dC->dU-editing enzyme APOBEC-3A (Homo sapiens), P31941. recombinant A3A, FAM/TAMRA ssDNA deamination fluorescence. inhibition, % at 20 µM. hit rate 0.41% among 330,000;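 active = at least 40% inhibition at 20 µM here, with at most 30% in a related deaminase screen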
Target sequence (P31941 whole entry, looked up): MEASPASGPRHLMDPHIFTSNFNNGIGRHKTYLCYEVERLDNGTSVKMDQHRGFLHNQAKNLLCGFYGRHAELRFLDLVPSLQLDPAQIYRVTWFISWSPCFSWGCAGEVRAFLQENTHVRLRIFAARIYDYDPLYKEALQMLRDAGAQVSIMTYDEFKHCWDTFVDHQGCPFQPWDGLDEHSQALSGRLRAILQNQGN
A3G deaminase: APOBEC3G DNA deaminase inhibitors, primary screen, biochemical, fluorescence, single-stranded DNA substrate, uHTS; DNA dC->dU-editing enzyme APOBEC-3G (Homo sapiens), Q9HC16; inhibition, % at 20 µM; hit rate 0.28% among 330,000; recombinant A3G, ssDNA deamination FAM/TAMRA fluorescence; AID 493012, 2011;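 active = inhibition of at least 40% at 20 µM, with no more than 30% in the related APOBEC3A deaminase screen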
ARFGAP1 inh: inhibitors of rat ARFGAP1 GAP activity, primary screen, biochemical, fluorescence polarization, GDP tracer. ADP-ribosylation factor GTPase-activating protein 1 (Rattus norvegicus), Q62848. Arfgap1-stimulated ARF1 GTP hydrolysis, GDP FP detection. inhibition, % at 16.5 µM. hit rate 0.26% among 360,000;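 active = inhibition above a per-plate limit, mean inhibition of low control wells plus 3 SD, cut at about 25% in these data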
Target sequence (Q62848 1-136 limits assumed): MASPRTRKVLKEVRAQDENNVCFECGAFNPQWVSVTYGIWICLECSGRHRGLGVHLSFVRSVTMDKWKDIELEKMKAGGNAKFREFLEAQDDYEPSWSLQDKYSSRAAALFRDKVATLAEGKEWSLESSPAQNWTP
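Repeats: one replicate per compound; assay system: rat Arfgap1 catalytic domain, aa 1-136; times: enzyme reaction 120 min at 25 °C after 20 min preincubation; detection: FP of antibody-bound GDP Alexa 633 tracer, ex 620/em 688 nm; benchmarks: high control wells lacking Arfgap1, low control full reaction with DMSO; reagent: human ARF1(Δ1-17)-GTP substrate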
C2C12 statin: suppressors of statin myotoxicity in C2C12 myotubes, primary screen, cell-based, single point, plate reader | C2C12 myotubes + simvastatin, ATP luminescence, 48 h; scaled: DMSO 0, geranylgeraniol control 100 | hit rate 0.78% among 330,000 | AID 602340, 2012 | rescue of ATP level, % at 7.49 µM;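 active = mean ATP rescue above about 67%, or every replicate alone reaching that limit, limit read from the data, passing the limit was not always enough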;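 note: myotubes were challenged with 10 µM simvastatin during compound exposure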
ASAP1 GAP inh: inhibitors of human ASAP1 ArfGAP activity, primary screen, biochemical, fluorescence polarization; inhibition, % at 16.5 µM; AID 624377, 2012; hit rate 0.19% among 360,000; Arf-GAP with SH3 domain, ANK repeat and PH domain-containing protein 1 (Homo sapiens), …; ASAP1-stimulated ARF1 GTP hydrolysis, GDP FP detection; in the data active = inhibition above about 25%
Numbers stand for hits; n = inactive; x = no result shown. Rows were chosen to be rich in hits. Some 2.1% of all compounds tested hit in one or more screens of this group.

SMILES	SUMO Mot1 rescue	APOBEC3A inh	A3G deaminase	ARFGAP1 inh	C2C12 statin	ASAP1 GAP inh
COc1ccc(-c2nc3n(c(=O)c2C#N)CCS3)cc1	n	n	n	n	x	n
Cc1ccc(NC(=S)c2ccccc2)cc1	323.6	n	n	n	n	n
O=C(Nc1ccc(S(=O)(=O)Nc2ccccn2)cc1)c1cccc(Cl)c1	n	n	n	n	74	n
O=C(NCCCN1CCC(Cc2ccccc2)CC1)C1CCN(S(=O)(=O)N2CCOCC2)CC1	x	x	x	n	90	n
O=C1c2ccccc2C(=O)N1CCc1nc2ccccc2c(=O)n1CCCn1ccnc1	n	n	n	n	95	n
CCCCc1cc(=O)oc2c3c(cc(OCC(=O)N4CCC[C@H]4C(=O)O)c12)OC(C)(C)CC3	721	n	n	n	n	n
CC(C)(C)NC(=O)CN(C(=O)Cn1nnc(-c2ccccc2F)n1)c1cccc2c1CCCC2	x	n	n	n	153.4	n
C=CCn1c(=O)/c(=C\c2ccsc2)s/c1=C(/C#N)C(=O)NCCN1CCOCC1	n	n	n	x	112	x
CCCNC(=O)N1C[C@H](O)COC[C@H]2O[C@H](CC(=O)NCc3ccc(Cl)c(Cl)c3)CC[C@@H]21	x	x	x	x	n	x
C[C@H]1CN([C@@H](C)CO)C(=O)c2cccc(NC(=O)NC3CCCCC3)c2O[C@H]1CN(C)S(C)(=O)=O	x	x	x	x	n	x
O=C(NCc1ccccc1)c1ccc(C2SCC(=O)N2Cc2ccccc2)cc1 (stereo not given)	n	n	n	n	79	n
Clc1cccc(Nc2nc(-c3ccncc3)cs2)c1	274.9	n	n	n	x	n
Nc1ccn(CC(=O)N[C@H](CO)Cc2c[nH]c3ccccc23)c(=O)n1	n	n	n	n	124	n
CCC(C)N(C(=O)COc1ccccc1C(=O)NCc1ccccc1)C1CCS(=O)(=O)C1 (stereo not given)	n	n	n	n	n	n
O=C(Nc1ccc(Cl)cc1)Nc1ccccc1CC[N+](=O)[O-]	n	n	n	n	104	n
Cc1cccn2cc(CNc3ccccc3)nc12	n	n	n	n	108.6	n
C[C@H](CO)N1C[C@H](C)[C@@H](CN(C)Cc2ccc(Oc3ccccc3)cc2)Oc2ccc(NC(=O)CCC(F)(F)F)cc2CC1=O	x	x	x	x	93	x
Cc1noc(C)c1NC(=O)Nc1ccc2c(c1)C(=O)N([C@@H](C)CO)C[C@H](C)[C@@H](CN(C)C(=O)Nc1ccccc1)OCCCC[C@H](C)O2	x	x	x	x	n	x
CC1CCN(S(=O)(=O)c2nnc(NC(=O)COc3ccccc3)s2)CC1	292	n	n	n	n	n
Cc1ccc(NC(=O)COC(=O)Cn2c(C)csc2=O)c([N+](=O)[O-])c1	n	n	n	n	n	n
NC1=C(Br)C(=O)c2ncccc2C1=O	x	x	x	n	x	28
COCCNC(=O)c1cc2c(s1)-c1ccc(Cl)cc1SC2	n	n	n	n	n	n
Cc1ccc(NC(=O)N2CCN(c3ccccn3)CC2)cc1	n	n	n	n	92	n
COCCNC(=O)CSc1nc2ccccc2c2nc(C)nn12	n	n	n	n	124	n
Cc1ccc(O)c(NC(=O)c2cc(-c3cccs3)on2)c1	n	n	n	n	213.0	n
SMILES	SUMO Mot1 rescue	APOBEC3A inh	A3G deaminase	ARFGAP1 inh	C2C12 statin	ASAP1 GAP inh
Cc1ccc(OCC(=O)Nc2nnc(S(=O)(=O)N3CCCCCC3)s2)cc1C	n	n	n	n	n	n
C=CCn1c(SCc2nc3sc(C(=O)O)c(C)c3c(=O)[nH]2)nnc1-c1ccccc1	n	n	n	n	x	n
S=C1N(c2ccccc2)C(c2ccccc2)N2CCCN12 (stereo not given)	x	n	n	n	132	n
C[C@@H]1CN([C@H](C)CO)C(=O)c2cc(NC(=O)C3CCCCC3)ccc2O[C@@H](C)CCCCO[C@@H]1CN(C)C(=O)NC1CCCCC1	x	x	x	x	n	x
C[C@@H]1CN([C@@H](C)CO)C(=O)c2cc(C3=CCCCC3)cnc2O[C@@H]1CN(C)C(=O)Nc1ccccc1	x	x	x	x	n	x
Cc1cc2nc(-c3ccc(NC(=O)C(C)C)cc3)oc2cc1C	n	n	n	n	x	n
CC(SCc1cn2cc(Cl)ccc2n1)C(=O)O (stereo not given)	n	n	n	n	108	n
C[C@@H](O)CC(=O)O	n	n	n	n	n	n
C/C=C/c1ccc(OCC(=O)Nc2cc(OC)c(OC)c(OC)c2)c(OC)c1	n	n	n	n	n	n
O=C(NCC[C@H]1CC[C@H](NC(=O)C2CC2)[C@@H](CO)O1)Nc1ccc(C(F)(F)F)cc1	x	x	x	x	n	x
Cc1cnc(-c2nnc(N(C)C(=O)c3cccnc3)s2)cn1	n	n	n	n	107.5	n
O=C(NNC(=S)NC(=O)c1ccccc1[N+](=O)[O-])c1ccccc1	n	n	n	n	n	n
Cc1ccc(S(=O)(=O)N2CCN(C(=O)C3Cc4ccccc4CN3C(=O)c3ccco3)CC2)cc1 (stereo not given)	n	n	n	n	97.7	n
COCC(=O)Nc1ccc2c(c1)OC[C@@H](C)N(C(=O)Cc1cccnc1)C[C@@H](C)[C@H](OC)CN(C)C2=O	x	x	x	x	n	x
C[C@@H]1CN([C@@H](C)CO)C(=O)Cc2cc(NC(=O)C3CCCCC3)ccc2O[C@H]1CN(C)Cc1ccc(Oc2ccccc2)cc1	x	x	x	x	88	x
C[C@H](CO)N1C[C@H](C)[C@@H](CN(C)Cc2ccc(C(F)(F)F)cc2)Oc2ccc(NC(=O)C3CCCCC3)cc2CC1=O	x	x	x	x	71	x
Cc1ccccc1NC(=O)c1ccc(C)c(S(=O)(=O)Nc2ccccn2)c1	n	n	n	n	97	n
CN(C)CC(=O)N[C@@H]1CC[C@@H](CCNC(=O)Nc2ccc(C(F)(F)F)cc2)O[C@H]1CO	x	x	x	x	n	x
COc1ccc(-c2noc(CCCOc3ccc(Cl)cc3Cl)n2)cc1	n	n	n	n	109.1	n
CN1c2ccc(-c3ccccc3)cc2[C@H]2[C@H](CCN2C(=O)c2ccncc2)[C@H]1CO	x	x	x	x	n	x
C[C@@H]1CN([C@@H](C)CO)C(=O)c2cc(NC(=O)CCCN(C)C)ccc2O[C@H]1CN(C)Cc1ccc(-c2ccccc2)cc1	x	x	x	x	n	x
CN(C(=O)c1ccc(NC(=O)Cc2ccc(NC(=O)C3CCN(C(=O)CCc4ccccc4)CC3)cc2)cc1)C1CC1	n	n	n	n	160.1	n
CC(C)NC(=O)Nc1ccc2c(c1)C(=O)N(C)[C@@H]1CC[C@H](CC(=O)NCc3ccc(F)cc3)O[C@H]1CO2	x	x	x	x	n	x
FC(F)(F)c1ccc2c(c1)n(Cc1ccccc1)c1[n+]2CCCCC1	n	n	n	n	x	n
CN(CCO)c1cnccn1	580	n	n	n	x	n
